Experimental data as given in ChEMBL document CHEMBL5705892, “MK-2206, an allosteric Akt inhibitor, enhances antitumor efficacy by standard chemotherapeutic agents or molecular targeted drugs in vitro and in vivo” (Mol Cancer Ther, 2010).
The source made the active and inactive calls. The calls are words filed in the database; no cut-off is given here.

Assays:
[1] = system: HCC827; assay: Antiproliferative activity against human HCC827 cells assessed as reduction in cell proliferation measured after 72 hrs by celltiter-glo assay; assay type: functional, cell-based; settings: HCC827, 72 h
Outline: (§1)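 Cells in RPMI 1640 with 10% heat-inactivated FBS at 37°C and 5% CO₂ were seeded at 2 to 3 × 10³ per well. […] Growth was read as cellular ATP by CellTiter-Glo.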

[2] = system: NCI-H1299; assay: Antiproliferative activity against human NCI-H1299 cells assessed as reduction in cell proliferation measured after 72 hrs by celltiter-glo assay; assay type: functional, cell-based; settings: NCI-H1299, 72 h; outline: as §1
[3] = system: MDA-MB-468; assay: Antiproliferative activity against human MDA-MB-468 cells assessed as reduction in cell proliferation measured after 72 hrs by celltiter-glo assay; assay type: functional, cell-based; settings: MDA-MB-468, 72 h; outline: as §1
[4] = system: NCI-H292; assay: Synergistic antiproliferative activity against human NCI-H292 cells assessed as combination index at ED50 measured after 72 hrs in presence of erlotinib by celltiter-glo assay; assay type: functional
[5] = system: NCI-H1299; assay: Synergistic antiproliferative activity against human NCI-H1299 cells assessed as combination index at ED75 measured after 72 hrs in presence of erlotinib by celltiter-glo assay; assay type: functional
[6] = system: NCI-N87; assay: Synergistic antiproliferative activity against human NCI-N87 cells assessed as combination index at ED75 measured after 72 hrs in presence of lapatinib by celltiter-glo assay; assay type: functional
[7] = system: Calu-6; assay: Synergistic antiproliferative activity against human Calu-6 cells assessed as combination index at ED90 measured after 72 hrs in presence of erlotinib by celltiter-glo assay; assay type: functional
Outline: (§2)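 Cells grown in RPMI 1640 with 10% heat-inactivated FBS at 37°C, 5% CO₂. Seeded at 2 to 3 × 10³ per well; drugs added 24 h later. […] Viability read as cellular ATP by CellTiter-Glo. CI calculated by Chou–Talalay from median-effect plots at ED50, ED75 and ED90.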

[8] = system: MDA-MB-468; assay: Synergistic antiproliferative activity against human MDA-MB-468 cells assessed as combination index at ED90 measured after 72 hrs in presence of lapatinib by celltiter-glo assay; assay type: functional
[9] = system: NCI-N87; assay: Synergistic antiproliferative activity against human NCI-N87 cells assessed as combination index at ED90 measured after 72 hrs in presence of lapatinib by celltiter-glo assay; assay type: functional
[10] = biological target: RAC-alpha serine/threonine-protein kinase (Homo sapiens) (UniProt P31749); assay: Inhibition of AKT in human A-431 cells assessed as reduction in AKT phosphorylation at S473 residue at 5 umol/L measured after 5 hrs by Western blot analysis; assay type: cell-based; settings: dose 5.0 µmol/L
Sequence of RAC-alpha serine/threonine-protein kinase (Homo sapiens) (P31749 whole entry): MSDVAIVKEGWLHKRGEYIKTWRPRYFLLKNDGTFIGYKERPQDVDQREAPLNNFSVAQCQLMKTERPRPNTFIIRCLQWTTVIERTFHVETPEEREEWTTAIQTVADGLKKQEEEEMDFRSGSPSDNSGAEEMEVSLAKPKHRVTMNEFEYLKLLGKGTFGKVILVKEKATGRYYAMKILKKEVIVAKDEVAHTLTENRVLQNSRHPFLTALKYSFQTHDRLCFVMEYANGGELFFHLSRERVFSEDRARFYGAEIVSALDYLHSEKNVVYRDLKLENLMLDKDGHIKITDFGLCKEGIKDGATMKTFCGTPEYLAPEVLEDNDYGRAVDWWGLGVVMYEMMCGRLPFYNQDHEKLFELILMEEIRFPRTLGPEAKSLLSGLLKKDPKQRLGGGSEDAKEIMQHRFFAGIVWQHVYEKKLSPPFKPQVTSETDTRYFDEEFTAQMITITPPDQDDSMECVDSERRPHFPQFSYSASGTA
Outline: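 Cells were lysed in Tris-HCl pH 7.5, 150 mM NaCl, 1% Triton X-100 with protease and phosphatase inhibitors. Lysates were run on SDS-PAGE, transferred to nitrocellulose and probed with phospho-specific antibodies.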

[11] = In vivo inhibition of ERK phosphorylation at T202/Y204 residues in human NCI-H292 cells xenografted mouse at 120 mg/kg, po administered as single dose 2 hrs post-erlotinib treatment measured after 12 hrs by Western blot analysis relative to control; assay type: functional
[12] = system: NCI-H292; assay: Antitumor activity against human NCI-H292 cells xenografted in CD-1 mouse assessed as tumor growth suppression at 360 mg/kg, po administered once a week for 2 weeks and measured twice a week during compound dosing by caliper method; assay type: functional, organism-based
Outline: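 Female CD1-nude mice carried s.c. NCI-H292 cells in Matrigel/PBS and were randomized at 0.2 cm³, n = 5. […] MK-2206 (30% Captisol) was given 2 h later at 120 mg/kg po on days 0, 2, 4, 7, 9, 11, or at 360 mg/kg on days 0 and 7. Control received vehicle. Caliper volume twice weekly.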

[13] = system: HCC1954; assay: Synergistic antiproliferative activity against human HCC1954 cells assessed as combination index at ED50 treated 24 hrs prior to lapatinib and measured after 72 hrs by celltiter-glo assay; assay type: functional; settings: time 96 hrs
[14] = system: SK-OV-3; assay: Synergistic antiproliferative activity against human SK-OV-3 cells assessed as combination index at ED75 treated 24 hrs prior to lapatinib and measured after 72 hrs by celltiter-glo assay; assay type: functional; settings: time 96 hrs
[15] = system: NCI-N87; assay: Synergistic antiproliferative activity against human NCI-N87 cells assessed as combination index at ED75 treated 24 hrs prior to lapatinib and measured after 72 hrs by celltiter-glo assay; assay type: functional; settings: time 96 hrs
[16] = system: SK-OV-3; assay: Synergistic antiproliferative activity against human SK-OV-3 cells assessed as combination index at ED75 measured after 96 hrs in presence of lapatinib by celltiter-glo assay; assay type: functional
[17] = system: HCC70; assay: Synergistic antiproliferative activity against lapatinib pretreated human HCC70 cells assessed as combination index at ED90 measured after 72 hrs by celltiter-glo assay; assay type: functional
[18] = system: SK-BR-3; assay: Synergistic antiproliferative activity against lapatinib pretreated human SK-BR-3 cells assessed as combination index at ED90 measured after 72 hrs by celltiter-glo assay; assay type: functional
[19] = system: MDA-MB-468; assay: Synergistic antiproliferative activity against human MDA-MB-468 cells assessed as combination index at ED90 measured after 96 hrs in presence of lapatinib by celltiter-glo assay; assay type: functional
[20] = system: ZR-75-1; assay: Synergistic antiproliferative activity against human ZR-75-1 cells assessed as combination index at ED50 measured after 72 hrs in presence of docetaxel by celltiter-glo assay; assay type: functional
[21] = system: MCF7; assay: Synergistic antiproliferative activity against human MCF7 cells assessed as combination index at ED75 measured after 72 hrs in presence of docetaxel by celltiter-glo assay; assay type: functional; outline: as §2
[22] = system: A2780; assay: Synergistic antiproliferative activity against human A2780 cells assessed as combination index at ED90 measured after 72 hrs in presence of camptothecin by celltiter-glo assay; assay type: functional
Outline: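 Cells were seeded at 2–3 × 10³ per well in RPMI 1640 with 10% FBS. At 24 h, MK-2206 and the partner drug were added simultaneously at constant concentration ratios spanning each agent's IC₅₀, for 72 h. Growth was read as cellular ATP by CellTiter-Glo. CI was taken from median-effect plots of each agent alone and in combination (Chou–Talalay), at ED₅₀, ED₇₅ and ED₉₀.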

[23] = system: NCI-H460; assay: Synergistic antiproliferative activity against human NCI-H460 cells assessed as combination index at ED75 measured after 72 hrs in presence of 5-FU by celltiter-glo assay; assay type: functional
[24] = Toxicity in human NCI-H460 cells xenografted CD1 nude mouse assessed as body weight loss at 120 mg/kg, po administered 3 times per week for 2 weeks measured on day 14 to 16 in presence of gemcitabine; assay type: organism-based; settings: in vivo, 336 h, time 14-16 day
Outline: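 NCI-H460 cells in 50% Matrigel/PBS injected s.c. into flank of CD1-nude mice; randomized at mean tumour 0.2 cm³ (n = 5). MK-2206 in 30% Captisol, 120 mg/kg p.o. days 0, 2, 4, 7, 9, 11. Carboplatin 50 mg/kg i.v. in saline days 0 and 7 (from day 12 after implant), or gemcitabine 100 mg/kg i.v. in saline days 0 and 7 (from day 8). Body weight monitored.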

[25] = biological target: RAC-alpha serine/threonine-protein kinase (Homo sapiens) (UniProt P31749); assay: Inhibition of AKT phosphorylation at S473 residue in human NCI-H661 cells at 3 umol/L measured after 4 to 24 hrs in presence of carboplatin by MSD assay; settings: time 4-24 hrs

Cl.NC1(c2ccc(-c3nc4ccn5c(=O)[nH]nc5c4cc3-c3ccccc3)cc2)CCC1
IC50 [1]: 4.3 µM | IC50 [2]: 27 µM | IC50 [3]: 2.6 µM | CI50 [4]: 0.44 | CI75 [5]: 0.31 | CI75 [6]: 0.55 | CI90 [7]: 0.13 | CI90 [8]: 0.16 | CI90 [9]: 0.69 | inhibition [10]: Active | inhibition in vivo at 120 mg/kg [11]: 53.5% | Activity [12]: Active | CI50 [13]: 0.18 | CI75 [14]: 0.18 | CI75 [15]: 0.18 | CI75 [16]: 0.18 | CI90 [17]: 0.18 | CI90 [18]: 0.18 | CI90 [19]: 0.18 | CI50 [20]: 0.1 | CI75 [21]: 0.5 | CI90 [22]: 0.29 | CI75 [23]: 0.45 | Activity [24]: Non-Toxic | inhibition [25]: Active
